{
  "source": "ChEMBL document CHEMBL1255479",
  "about": "“Preclinical characterization of the antiviral activity of SCH 900518 (narlaprevir), a novel mechanism-based inhibitor of hepatitis C virus NS3 protease” (Antimicrob Agents Chemother, 2010)",
  "key": {"[1]": {"test_system": "Hepatitis C virus", "test": "Ratio of Ki for boceprevir-resistant Hepatitis C virus genotype 1b NS3 protease V36M mutant to Ki for Hepatitis C virus genotype 1b NS3 protease", "parameters": "species or system Hepatitis C virus subtype 1b", "procedure,_shortened": "(§1)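 Recombinant single-chain NS3-NS4A protease (wild type or mutant) in a continuous spectrophotometric assay with chromogenic substrate acetyl-DTEDVVP(norvaline)-O-4-phenylazophenol. Absorbance followed over 60 min at several inhibitor concentrations. Progress curves fit to a modified Morrison equation; K*i derived using substrate concentration and Km. Values are mutant/wild-type fold increase, means of two or more experiments unless noted.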"}, "[2]": {"test_system": "Hepatitis C virus", "test": "Antiviral activity against Hepatitis C virus genotype 1b assessed as log reduction in RNA level at 1.2 times EC90 after 14 days by RT-PCR method", "assay_type": "functional, organism-based", "details": "Hepacivirus hominis", "procedure,_shortened": "(§2)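 Replicon cells kept on compound for up to 14 days, refreshed every 2–3 days and split at confluence. Replicon RNA by TaqMan: dCT = NS5B CT − GAPDH CT; ddCT = treated dCT − vehicle-control dCT; log RNA reduction = log(1/2^ddCT), with day 0 set to 0. Curve fit to one-phase exponential decay.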"}, "[3]": {"test_system": "Hepatitis C virus", "test": "Ratio of Ki for boceprevir-resistant Hepatitis C virus genotype 1b NS3 protease T54A mutant to Ki for Hepatitis C virus genotype 1b NS3 protease", "parameters": "species or system Hepatitis C virus subtype 1b", "procedure,_shortened": "as §1"}, "[4]": {"test_system": "Hepatitis C virus", "test": "Resistance index, ratio of EC90 for Hepatitis C virus genotype 1b expressing NS3 protease A156S mutant to EC90 for wild type Hepatitis C virus genotype 1b after 3 days by RT-PCR method", "assay_type": "functional, Hepacivirus hominis", "procedure,_shortened": "(§3)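 Replicons carrying mutant or wild-type NS3 protease treated 3 days; replicon RNA by real-time PCR against GAPDH. EC50 = concentration raising CT by 1 over projected baseline; EC90 = increase of 3.2. Index = mutant/wild-type fold increase, means of two or more experiments unless stated (some single experiment).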"}, "[5]": {"test_system": "Hepatitis C virus", "test": "Ratio of Ki for boceprevir-resistant Hepatitis C virus genotype 1b NS3 protease T54S mutant to Ki for Hepatitis C virus genotype 1b NS3 protease", "parameters": "species or system Hepatitis C virus subtype 1b", "procedure,_shortened": "as §1"}, "[6]": {"test_system": "Hepatitis C virus", "test": "Ratio of Ki for boceprevir-resistant Hepatitis C virus genotype 1b NS3 protease A156S mutant to Ki for Hepatitis C virus genotype 1b NS3 protease", "parameters": "species or system Hepatitis C virus subtype 1b", "procedure,_shortened": "as §1"}, "[7]": {"test_system": "Hepatitis C virus", "test": "Ratio of Ki for boceprevir-resistant Hepatitis C virus genotype 1b NS3 protease V36A mutant to Ki for Hepatitis C virus genotype 1b NS3 protease", "parameters": "species or system Hepatitis C virus subtype 1b", "procedure,_shortened": "as §1"}, "[8]": {"test_system": "Hepatitis C virus", "test": "Ratio of Ki for boceprevir-resistant Hepatitis C virus genotype 1b NS3 protease V170A mutant to Ki for Hepatitis C virus genotype 1b NS3 protease", "parameters": "species or system Hepatitis C virus subtype 1b", "procedure,_shortened": "as §1"}, "[9]": {"test": "Inhibition of Hepatitis C virus genotype 2a NS3 protease", "parameters": "species or system Hepatitis C virus subtype 2a", "procedure,_shortened": "(§4)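 Recombinant single-chain NS3-NS4A protease (genotypes 1a, 1b, 2a, 3a). Continuous spectrophotometric assay: enzyme added to an equal volume of buffer containing the chromogenic substrate acetyl-DTEDVVP(norvaline)-O-4-phenylazophenol. Absorbance was followed for 60 min at several inhibitor levels. Progress curves were fit to a modified Morrison equation. Overall K*i was derived from vs/vo versus [I], corrected using substrate concentration and Km.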"}, "[10]": {"test_system": "Hepatitis C virus", "test": "Resistance index, ratio of EC50 for boceprevir-resistant Hepatitis C virus genotype 1b expressing NS3 protease A156T mutant to EC50 for wild type Hepatitis C virus genotype 1b after 3 days by RT-PCR method", "assay_type": "functional, Hepacivirus hominis", "procedure,_shortened": "as §3"}, "[11]": {"test_system": "Hepatitis C virus", "test": "Resistance index, ratio of EC90 for Hepatitis C virus genotype 1b expressing NS3 protease T54A/S mutant to EC90 for wild type Hepatitis C virus genotype 1b after 3 days by RT-PCR method", "assay_type": "functional, Hepacivirus hominis", "procedure,_shortened": "as §3"}, "[12]": {"test_system": "Hepatitis C virus", "test": "Antiviral activity against Hepatitis C virus genotype 1b assessed as decrease in RNA level after 3 days by RT-PCR method", "assay_type": "functional, Hepacivirus hominis", "details": "72 h", "procedure,_shortened": "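Genotype 1b replicon cells seeded on collagen I-coated plates; compound added 24 h post-seeding and incubated 3 days. Cells lysed; replicon RNA by real-time PCR (TaqMan) with GAPDH RNA as endogenous control. EC50 = concentration giving a CT increase of 1 over projected baseline CT; EC90 = increase of 3.2. Triplicate measurements.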"}, "[13]": {"test_system": "Hepatitis C virus", "test": "Antiviral activity against Hepatitis C virus genotype 1b assessed as log reduction in RNA level at 5 times EC90 after 14 days by RT-PCR method", "assay_type": "functional, organism-based", "details": "Hepacivirus hominis", "procedure,_shortened": "as §2"}, "[14]": {"test_system": "Hepatitis C virus", "test": "Inhibition of Hepatitis C virus genotype 1b NS3 protease", "parameters": "species or system Hepatitis C virus subtype 1b", "procedure,_shortened": "as §4"}, "[15]": {"test_system": "Hepatitis C virus", "test": "Ratio of Ki for boceprevir-resistant Hepatitis C virus genotype 1b NS3 protease D168V mutant to Ki for Hepatitis C virus genotype 1b NS3 protease", "parameters": "species or system Hepatitis C virus subtype 1b", "procedure,_shortened": "as §1"}, "[16]": {"test": "Inhibition of Hepatitis C virus genotype 3a NS3 protease", "parameters": "species or system Hepatitis C virus subtype 3a", "procedure,_shortened": "as §4"}, "[17]": {"test_system": "Hepatitis C virus", "test": "Ratio of Ki for boceprevir-resistant Hepatitis C virus genotype 1b NS3 protease T54S and R155K double-mutant to Ki for Hepatitis C virus genotype 1b NS3 protease", "parameters": "species or system Hepatitis C virus subtype 1b", "procedure,_shortened": "as §1"}, "[18]": {"test_system": "Hepatitis C virus", "test": "Ratio of Ki for boceprevir-resistant Hepatitis C virus genotype 1b NS3 protease F43C mutant to Ki for Hepatitis C virus genotype 1b NS3 protease", "parameters": "species or system Hepatitis C virus subtype 1b", "procedure,_shortened": "as §1"}, "[19]": {"test_system": "Hepatitis C virus", "test": "Ratio of Ki for boceprevir-resistant Hepatitis C virus genotype 1b NS3 protease V36M and R155K double-mutant to Ki for Hepatitis C virus genotype 1b NS3 protease", "parameters": "species or system Hepatitis C virus subtype 1b", "procedure,_shortened": "as §1"}, "[20]": {"test_system": "Hepatitis C virus", "test": "Resistance index, ratio of EC50 for boceprevir-resistant Hepatitis C virus genotype 1b expressing NS3 protease V36M and R155K mutant to EC50 for wild type Hepatitis C virus genotype 1b after 3 days by RT-PCR method", "assay_type": "functional, Hepacivirus hominis", "procedure,_shortened": "as §3"}, "[21]": {"test_system": "Hepatitis C virus", "test": "Resistance index, ratio of EC50 for boceprevir-resistant Hepatitis C virus genotype 1b expressing NS3 protease R155K mutant to EC50 for wild type Hepatitis C virus genotype 1b after 3 days by RT-PCR method", "assay_type": "functional, Hepacivirus hominis", "procedure,_shortened": "as §3"}, "[22]": {"test_system": "Hepatitis C virus", "test": "Resistance index, ratio of EC90 for Hepatitis C virus genotype 1b expressing NS3 protease A156T/V mutant to EC90 for wild type Hepatitis C virus genotype 1b after 3 days by RT-PCR method", "assay_type": "functional, Hepacivirus hominis", "procedure,_shortened": "as §3"}, "[23]": {"test_system": "Hepatitis C virus", "test": "Resistance index, ratio of EC50 for boceprevir-resistant Hepatitis C virus genotype 1b expressing NS3 protease T54A mutant to EC50 for wild type Hepatitis C virus genotype 1b after 3 days by RT-PCR method", "assay_type": "functional, Hepacivirus hominis", "procedure,_shortened": "as §3"}, "[24]": {"test": "Cytotoxicity against human HuH7 cells by MTS assay", "assay_type": "cell-based, Huh-7"}, "[25]": {"test_system": "Hepatitis C virus", "test": "Resistance index, ratio of EC50 for boceprevir-resistant Hepatitis C virus genotype 1b expressing NS3 protease D168V mutant to EC50 for wild type Hepatitis C virus genotype 1b after 3 days by RT-PCR method", "assay_type": "functional, Hepacivirus hominis", "procedure,_shortened": "as §3"}, "[26]": {"test_system": "Hepatitis C virus", "test": "Resistance index, ratio of EC50 for boceprevir-resistant Hepatitis C virus genotype 1b expressing NS3 protease V36M mutant to EC50 for wild type Hepatitis C virus genotype 1b after 3 days by RT-PCR method", "assay_type": "functional, Hepacivirus hominis", "procedure,_shortened": "as §3"}, "[27]": {"test_system": "Hepatitis C virus", "test": "Ratio of Ki for boceprevir-resistant Hepatitis C virus genotype 1b NS3 protease R155K mutant to Ki for Hepatitis C virus genotype 1b NS3 protease", "parameters": "species or system Hepatitis C virus subtype 1b", "procedure,_shortened": "as §1"}, "[28]": {"test_system": "Hepatitis C virus", "test": "Resistance index, ratio of EC50 for boceprevir-resistant Hepatitis C virus genotype 1b expressing NS3 protease V170A mutant to EC50 for wild type Hepatitis C virus genotype 1b after 3 days by RT-PCR method", "assay_type": "functional, Hepacivirus hominis", "procedure,_shortened": "as §3"}, "[29]": {"test_system": "Hepatitis C virus", "test": "Ratio of Ki for boceprevir-resistant Hepatitis C virus genotype 1b NS3 protease A156T mutant to Ki for Hepatitis C virus genotype 1b NS3 protease", "parameters": "species or system Hepatitis C virus subtype 1b", "procedure,_shortened": "as §1"}, "[30]": {"test": "Inhibition of Hepatitis C virus genotype 1a NS3 protease", "parameters": "species or system Hepatitis C virus subtype 1a", "procedure,_shortened": "as §4"}, "[31]": {"test_system": "Hepatitis C virus", "test": "Resistance index, ratio of EC50 for boceprevir-resistant Hepatitis C virus genotype 1b expressing NS3 protease A156S mutant to EC50 for wild type Hepatitis C virus genotype 1b after 3 days by RT-PCR method", "assay_type": "functional, Hepacivirus hominis", "procedure,_shortened": "as §3"}, "[32]": {"test_system": "Hepatitis C virus", "test": "Resistance index, ratio of EC90 for Hepatitis C virus genotype 1b expressing NS3 protease T54A and A156T mutant to EC90 for wild type Hepatitis C virus genotype 1b after 3 days by RT-PCR method", "assay_type": "functional, Hepacivirus hominis", "procedure,_shortened": "as §3"}},
  "note": "The source made the active and inactive calls. The calls are words filed in the database; no cut-off is given here.",
  "data": [
    {"smiles": "CCCC[C@H](NC(=O)[C@@H]1[C@@H]2[C@H](CN1C(=O)[C@@H](NC(=O)NC1(CS(=O)(=O)C(C)(C)C)CCCCC1)C(C)(C)C)C2(C)C)C(=O)C(=O)NC1CC1", "note": "[NARLAPREVIR]", "values": [
      {"measurement": "Ratio Ki", "setting": "[1]", "result": 3},
      {"measurement": "Activity", "setting": "[2]", "result": "Active"},
      {"measurement": "Ratio Ki", "setting": "[3]", "result": 8},
      {"measurement": "Ratio", "setting": "[4]", "result": 30},
      {"measurement": "Ratio Ki", "setting": "[5]", "result": 3},
      {"measurement": "Ratio Ki", "setting": "[6]", "result": 100},
      {"measurement": "Ratio Ki", "setting": "[7]", "result": 5},
      {"measurement": "Ratio Ki", "setting": "[8]", "result": 6},
      {"measurement": "Ki", "setting": "[9]", "result": 3, "unit": "nM"},
      {"measurement": "Ratio EC50", "setting": "[10]", "result": "> 1000"},
      {"measurement": "Ratio", "setting": "[11]", "result": 10},
      {"measurement": "EC90", "setting": "[12]", "result": 40, "unit": "nM"},
      {"measurement": "Activity", "setting": "[13]", "result": "Active"},
      {"measurement": "Ki", "setting": "[14]", "result": 7, "unit": "nM"},
      {"measurement": "Ratio Ki", "setting": "[15]", "result": 1},
      {"measurement": "Ki", "setting": "[16]", "result": 7, "unit": "nM"},
      {"measurement": "Ratio Ki", "setting": "[17]", "result": 58},
      {"measurement": "Ratio Ki", "setting": "[18]", "result": 8},
      {"measurement": "Ratio Ki", "setting": "[19]", "result": 160},
      {"measurement": "Ratio EC50", "setting": "[20]", "result": 130},
      {"measurement": "Ratio EC50", "setting": "[21]", "result": 15},
      {"measurement": "Ratio", "setting": "[22]", "result": 500},
      {"measurement": "Ratio EC50", "setting": "[23]", "result": 11},
      {"measurement": "CC50", "setting": "[24]", "result": "> 25000", "unit": "nM"},
      {"measurement": "Ratio EC50", "setting": "[25]", "result": 1},
      {"measurement": "Ratio EC50", "setting": "[26]", "result": 8},
      {"measurement": "Ratio Ki", "setting": "[27]", "result": 8},
      {"measurement": "Ratio EC50", "setting": "[28]", "result": 10},
      {"measurement": "Ratio Ki", "setting": "[29]", "result": 3000},
      {"measurement": "Ki", "setting": "[30]", "result": 0.7, "unit": "nM"},
      {"measurement": "Ratio EC50", "setting": "[31]", "result": 70},
      {"measurement": "Ratio", "setting": "[32]", "result": ">600"}
    ]}
  ]
}
